KCNK3 inh – human KCNK3 channel inhibition, primary screen | O14649 | CHO-KCNK3 thallium flux, FluxOR fluorescence; hits give low values | B-score at 10 µM | 0.84% of 340,000 active;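 active = B-score under library mean minus 4 SD, starting fluorescence ratio at most library mean plus 5 SD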;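 also: more negative B-score means stronger inhibition of thallium flux through KCNK3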
KCNQ1 block – inhibitors of human KCNQ1 potassium channel | CHO-K1 KCNQ1, FluxOR thallium flux fluorescence; hits give high values | 1.3% of 310,000 active | B-score at 10 µM;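 active = compounds whose thallium flux B-score, printed positive for inhibition, exceeds three library SD while starting fluorescence stays within three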;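 also: channel opened by potassium depolarization with thallium stimulus after 20 min compound exposure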
hERG rescue – compounds protecting human hERG from proarrhythmic drug block | Q12809 | CHO-hERG, FluxOR thallium flux, dofetilide IC70 present | activation (rescue from dofetilide block), less the hit threshold, % at 10 µM | 0.51% of 310,000 active | AID 1511;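 active = activation above the mean of controls blocked by dofetilide plus 5 SD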;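 also: thallium influx through hERG after potassium depolarization seen as dye fluorescence rise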
KCNQ1 act – potentiates or activates the human KCNQ1 potassium channel; P51787; CHO-K1 KCNQ1, thallium flux FluxOR fluorescence; hits give high values; B-score at 10 µM; 0.35% of 310,000 active;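 active = fluorescence ratio B-score, a plate-corrected score, at least three library SD, with initial intensity B-score within 5 SD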
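Doses: Single concentration per compound, DMSO matched to controls | Test system: KCNQ1-transfected CHO-K1 cells | Timing: 90 min dye loading and 20 min compound exposure, both at room temperature | Measured by: Kinetic FluxOR thallium fluorescence, 10-s 1-Hz baseline, 110-s post-stimulus read | Medium: Assay buffer with matched DMSO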
KCNK9 block – human KCNK9 channel inhibition. Q9NPC2. HEK293 KCNK9, FluxOR thallium flux fluorescence; hits give low values. B-score at 10 µM. 1.2% of 310,000 active. AID 488922;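 active = ratio B-score over 3 SD below the library mean, with starting fluorescence within 5 SD of its mean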;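 also: negative B-score means less thallium flux so channel inhibition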
Target sequence (Q9NPC2 whole entry, looked up): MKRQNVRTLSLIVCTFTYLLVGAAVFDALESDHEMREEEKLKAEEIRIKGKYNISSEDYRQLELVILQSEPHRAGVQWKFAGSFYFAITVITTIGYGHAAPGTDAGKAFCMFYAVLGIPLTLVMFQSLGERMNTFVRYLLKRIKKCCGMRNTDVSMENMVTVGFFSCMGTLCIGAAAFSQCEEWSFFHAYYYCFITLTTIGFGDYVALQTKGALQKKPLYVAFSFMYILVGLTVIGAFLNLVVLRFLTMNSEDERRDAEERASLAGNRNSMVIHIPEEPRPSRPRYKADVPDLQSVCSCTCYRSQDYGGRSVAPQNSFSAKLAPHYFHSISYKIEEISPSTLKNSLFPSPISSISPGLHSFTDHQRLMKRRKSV
KCNK3 inh conf – confirmation of human KCNK3 two-pore domain potassium channel inhibitors; CHO-KCNK3 thallium flux, FluxOR fluorescence; 0% buffer, 100% carvedilol maximal block; ratio percent of control, % at 10 µM; shares compounds with KCNK3 inh; 99% of 2,400 active;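 active = ratio percent of control, averaged over triplicates, above buffer control mean plus 5 SD, cut at about 64% in these data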;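 also: ratio is the fluorescence rise from min to max over baseline after thallium stimulus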
KCNK3 uninduced – KCNK3 inhibitor counter-screen hit in non-induced cells; shares compounds with KCNK3 inh; non-induced KCNK3 parental cells, FluxOR thallium flux; hits give low values; thallium flux ratio (lower = more inhibition) at 10 µM; 40% of 2,400 active; AID 651747;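 active = thallium flux ratio, averaged over three wells, more than 5 SD below the buffer control mean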;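 also: host cells are CHO cells without KCNK3 induction; ratio is peak minus trough fluorescence over baseline then normalized to buffer controls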
* hit, by the source's call; i = inactive; . = no result shown. Only some compounds are listed: those with a hit (about 3.1% of all), similar ones and a draw of the others.

SMILES | KCNK3 inh | KCNQ1 block | hERG rescue | KCNQ1 act | KCNK9 block | KCNK3 inh conf | KCNK3 uninduced
CC(C)CCNCC(O)CON=C1c2ccccc2-c2ccccc21 (stereo not given) | -8.84* | i | -21.6 | i | i | 104.0* | i
Cc1cccc(NC(=O)COC(=O)c2ccc(C)c(S(=O)(=O)N3CCCCC3)c2)c1 | -12.5* | . | . | . | . | 97.0* | i
COCCn1c(SCc2ccc(C(=O)OC)o2)nc2cc(Cl)ccc2c1=O | -9.76* | i | -1.2 | i | -7.39* | 125.7* | i
Cc1cccc(NC(=O)CSCC(=O)Nc2ccccc2N2CCCC2)c1 | -9.6* | i | -13.7 | i | i | 87.3* | i
Cc1cc(C)c(NC(=O)COC(=O)COc2ccc3c(C)cc(=O)oc3c2)c(Cl)c1 | i | . | . | . | . | . | .
CCCCS(=O)(=O)N1CCC(C(=O)NCC2CCCO2)CC1 (stereo not given) | i | i | -1.9 | i | i | . | .
Cc1nn(Cc2ccccc2Cl)c(C)c1NC(=O)NC12CC3CC(CC(C3)C1)C2 | -8.87* | i | -9.0 | i | i | 119.0* | 0.144*
CCOC(=O)c1cccc(N2C(=O)C3C(C2=O)C2C=CC3C23CC3)c1 (stereo not given) | -18.2* | i | -7.7 | i | i | 92.3* | i
O=C(N/N=C/c1cccc(Oc2ccccc2)c1)c1ccccc1Br | -12.4* | i | 1.3 | i | i | 90.7* | i
COc1ccc(NC2CCCN(C(=O)c3oc(C)cc3C)C2)cc1OC (stereo not given) | i | i | -7.9 | i | i | . | .
O=C1CCC(C(=O)OC(C(=O)c2c[nH]c3ccccc23)c2ccccc2)=NN1 (stereo not given) | i | i | -1.6 | i | -8.74* | 111.3* | i
CC(=O)N/C(=C\c1ccc(F)cc1)C(=O)NC(Cc1c[nH]c2ccccc12)C(=O)O (stereo not given) | i | i | -10.8 | i | i | . | .
COc1ccccc1/C=C/C(=O)NCC(=O)N/N=C/c1ccc(C(=O)O)cc1 | i | i | 0.1 | i | i | . | .
CSc1ccccc1NC(=O)c1ccc(N2CCCC2=O)cc1 | i | . | . | . | . | . | .
COc1cccc(-c2nc(CS(=O)(=O)CC(=O)Nc3ccccc3Cl)c(C)o2)c1 | i | i | -7.0 | i | i | . | .
CN(C(=O)Nc1ccc(Cl)cc1Cl)C1CCCC1 | -9.11* | i | -22.1 | i | i | 76.0* | i
COc1ccccc1CN1CCNC(=O)C1CC(=O)NCCOc1cccnc1 (stereo not given) | i | i | -3.5 | i | i | . | .
CCOc1ncccc1C(=O)OCC(=O)Nc1cc(C(C)(C)C)ccc1OC | i | . | . | . | . | . | .
Cc1cc(NCCNC2=CC(=O)CCC2)nc2ccccc12 | i | i | -4.5 | i | i | . | .
CCc1ccc(-c2cc(C)no2)cc1S(=O)(=O)N1CCN(c2ccccc2OC)CC1 | -9.56* | i | -12.8 | i | i | 82.7* | 0.151*
Cc1nc2ccc(C(=O)OCC(=O)N(C)c3ccccc3)cc2nc1C | i | . | . | . | . | . | .
Cc1ccc(C(=O)OCCOc2cccc(Cl)c2)cc1S(=O)(=O)N1CCOCC1 | -11.8* | i | -8.4 | i | i | 93.7* | 0.148*
CCC(CC)C(=O)Nc1cccc(C(=O)Nc2ccc3c(c2)OCO3)c1 | -11.9* | i | -15.2 | i | -7.58* | 91.7* | i
Clc1cccc(-c2nc(NCCCN3CCOCC3)c3ccccc3n2)c1 | -9.37* | i | -23.0 | i | i | 90.7* | 0.152*
Cc1ccccc1-n1nnnc1SCc1csc(-c2ccccc2)n1 | -10.9* | i | -13.3 | i | i | 105.3* | i
CC1CCc2sc3nc(NCc4ccco4)n4ncnc4c3c2C1 (stereo not given) | i | i | -9.1 | i | i | . | .
Cc1c(N2C(=O)/C(=C/C3CC=CCC3)SC2=S)c(=O)n(-c2ccccc2)n1C (stereo not given) | i | i | -1.0 | i | i | . | .
CCOc1ccccc1NC1c2ccccc2C(=O)N1Cc1ccco1 (stereo not given) | -11.1* | i | -12.0 | i | i | 98.0* | i

Bioassay records (PubChem BioAssay)
